In ChEMBL document CHEMBL2057155, “Synthesis of betulinic acid derivatives as entry inhibitors against HIV-1 and bevirimat-resistant HIV-1 variants” (Bioorg Med Chem Lett, 2012):

What was measured:
[1] = tested on: Human immunodeficiency virus 1; experiment: Antiviral activity against HIV1 NL4-3 infected in human TZM-bl cells assessed as reduction in luciferase gene expression by luminescence assay; format: functional, organism-based; conditions: Human immunodeficiency virus 1, NL4-3, TZM-bl
Method in brief: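 Single-cycle HIV-1 NL4-3 infection of TZM-bl cells; HIV-1 tat-driven luciferase expression after viral entry read as the measure of inhibition. […] control is NL4-3 infection without compound. Values are the mean of two or more independent experiments with standard deviation.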

[2] = Cytotoxicity against human TZM-bl assessed as cell viability at 4 uM after 2 days; format: cell-based; conditions: 48 h
Method in brief: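 Toxicity to TZM-bl cells was checked within the single-cycle infection assay at 4 μM.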

[3] = Cytotoxicity against human MT4 assessed as cell viability after 2 days; format: cell-based; conditions: MT4 cells, read-out: TD50

Row | Compound | EC50 [1] [nM] | Activity [2] | CC50 at 48 h [3] [nM]
1 | C=C(C)[C@@H]1CC[C@]2(C(=O)NCCCCCCCNC(=O)[C@H](C)NC(=O)OC(C)(C)C)CC[C@]3(C)[C@H](CC[C@@H]4[C@@]5(C)CC[C@H](O)C(C)(C)[C@@H]5CC[C@]43C)[C@@H]12 | 110 | Non-toxic | –
2 | C=C(C)[C@@H]1CC[C@]2(C(=O)NCCCCCCCCC(=O)N[C@H](C(=O)OC)[C@@H](C)CC)CC[C@]3(C)[C@H](CC[C@@H]4[C@@]5(C)CC[C@H](O)C(C)(C)[C@@H]5CC[C@]43C)[C@@H]12 | 140 | Non-toxic | –
3 | C=C(C)[C@@H]1CC[C@]2(C(=O)NCCCCCCCCCNC(=O)[C@H](C)NC(=O)OC(C)(C)C)CC[C@]3(C)[C@H](CC[C@@H]4[C@@]5(C)CC[C@H](O)C(C)(C)[C@@H]5CC[C@]43C)[C@@H]12 | > 4000 | Non-toxic | –
4 | C=C(C)[C@@H]1CC[C@]2(C(=O)NCCCCC/C=C/C(=O)NCC(=O)O)CC[C@]3(C)[C@H](CC[C@@H]4[C@@]5(C)CC[C@H](O)C(C)(C)[C@@H]5CC[C@]43C)[C@@H]12 | 150 | Non-toxic | –
5 | C=C(C)[C@@H]1CC[C@]2(C(=O)NCCCCC/C=C(/F)C(=O)O)CC[C@]3(C)[C@H](CC[C@@H]4[C@@]5(C)CC[C@H](O)C(C)(C)[C@@H]5CC[C@]43C)[C@@H]12 | > 4000 | Non-toxic | –
6 | C=C(C)[C@@H]1CC[C@]2(C(=O)NCCCCCCCCC(=O)NCCC#N)CC[C@]3(C)[C@H](CC[C@@H]4[C@@]5(C)CC[C@H](O)C(C)(C)[C@@H]5CC[C@]43C)[C@@H]12 | 340 | Non-toxic | –
7 | C=C(C)[C@@H]1CC[C@]2(C(=O)NCCCCCCCCC(=O)N[C@@H](CCC(=O)OC)C(=O)OC)CC[C@]3(C)[C@H](CC[C@@H]4[C@@]5(C)CC[C@H](O)C(C)(C)[C@@H]5CC[C@]43C)[C@@H]12 | 60 | Non-toxic | –
8 | C=C(C)[C@@H]1CC[C@]2(C(=O)NCCOCCOCCNC(C)=O)CC[C@]3(C)[C@H](CC[C@@H]4[C@@]5(C)CC[C@H](O)C(C)(C)[C@@H]5CC[C@]43C)[C@@H]12 | > 4000 | Non-toxic | –
9 | C=C(C)[C@@H]1CC[C@]2(C(=O)NCCOCCOCC(=O)N[C@@H](C)C(=O)O)CC[C@]3(C)[C@H](CC[C@@H]4[C@@]5(C)CC[C@H](O)C(C)(C)[C@@H]5CC[C@]43C)[C@@H]12 | > 4000 | Non-toxic | –
10 | C=C(C)[C@@H]1CC[C@]2(C(=O)NCCCCCCCCC(=O)N[C@@H](Cc3ccccc3)C(=O)OC)CC[C@]3(C)[C@H](CC[C@@H]4[C@@]5(C)CC[C@H](O)C(C)(C)[C@@H]5CC[C@]43C)[C@@H]12 | 720 | Non-toxic | –
11 | C=C(C)[C@@H]1CC[C@]2(C(=O)NCCCCCCCCC(=O)N[C@@H](CC(C)C)C(=O)OC)CC[C@]3(C)[C@H](CC[C@@H]4[C@@]5(C)CC[C@H](O)C(C)(C)[C@@H]5CC[C@]43C)[C@@H]12 | 160 | Non-toxic | –
12 | C=C(C)[C@@H]1CC[C@]2(C(=O)NCCOCCOCC(=O)NCC(=O)O)CC[C@]3(C)[C@H](CC[C@@H]4[C@@]5(C)CC[C@H](O)C(C)(C)[C@@H]5CC[C@]43C)[C@@H]12 | > 4000 | Non-toxic | –
13 | C=C(C)[C@@H]1CC[C@]2(C(=O)NCCCCCCC(=O)N[C@@H](CCC(N)=O)C(=O)OC)CC[C@]3(C)[C@H](CC[C@@H]4[C@@]5(C)CC[C@H](O)C(C)(C)[C@@H]5CC[C@]43C)[C@@H]12 | > 4000 | Non-toxic | –
14 | C=C(C)[C@@H]1CC[C@]2(C(=O)NCCCCC/C=C(/F)C(=O)NCC(=O)O)CC[C@]3(C)[C@H](CC[C@@H]4[C@@]5(C)CC[C@H](O)C(C)(C)[C@@H]5CC[C@]43C)[C@@H]12 | 410 | Non-toxic | –
15 | C=C(C)[C@@H]1CC[C@]2(C(=O)NCCCCCCCCC(=O)N3CCC[C@H]3C(=O)OC)CC[C@]3(C)[C@H](CC[C@@H]4[C@@]5(C)CC[C@H](O)C(C)(C)[C@@H]5CC[C@]43C)[C@@H]12 | 160 | Non-toxic | –
16 | C=C(C)[C@@H]1CC[C@]2(C(=O)NCCCCCCCCNC(=O)[C@H](C)NC(=O)OC(C)(C)C)CC[C@]3(C)[C@H](CC[C@@H]4[C@@]5(C)CC[C@H](O)C(C)(C)[C@@H]5CC[C@]43C)[C@@H]12 | 90 | Non-toxic | –
17 | C=C(C)[C@@H]1CC[C@]2(C(=O)NCCCCCCCCNC(=O)C(CCC#N)NC(=O)OC(C)(C)C)CC[C@]3(C)[C@H](CC[C@@H]4[C@@]5(C)CC[C@H](O)C(C)(C)[C@@H]5CC[C@]43C)[C@@H]12 (some centres not stated) | 80 | Non-toxic | –

Row | Compound | EC50 [1] [nM] | Activity [2] | CC50 at 48 h [3] [nM]
18 | C=C(C)[C@@H]1CC[C@]2(C(=O)NCCCCCCCCCNC(=O)[C@H](CCC(N)=O)NC(=O)OC(C)(C)C)CC[C@]3(C)[C@H](CC[C@@H]4[C@@]5(C)CC[C@H](O)C(C)(C)[C@@H]5CC[C@]43C)[C@@H]12 | 120 | Non-toxic | –
19 | C=C(C)[C@@H]1CC[C@]2(C(=O)NCCCCCCCCNC(=O)[C@@H](NC(=O)OC(C)(C)C)C(C)C)CC[C@]3(C)[C@H](CC[C@@H]4[C@@]5(C)CC[C@H](O)C(C)(C)[C@@H]5CC[C@]43C)[C@@H]12 | 2430 | Non-toxic | –
20 | C=C(C)[C@@H]1CC[C@]2(C(=O)NCCCCC/C=C/C(=O)O)CC[C@]3(C)[C@H](CC[C@@H]4[C@@]5(C)CC[C@H](O)C(C)(C)[C@@H]5CC[C@]43C)[C@@H]12 | > 4000 | Non-toxic | –
21 | C=C(C)[C@@H]1CC[C@]2(C(=O)NCCOCCOCCNC(=O)Cc3nnn[nH]3)CC[C@]3(C)[C@H](CC[C@@H]4[C@@]5(C)CC[C@H](O)C(C)(C)[C@@H]5CC[C@]43C)[C@@H]12 | > 4000 | Non-toxic | –
22 | C=C(C)[C@@H]1CC[C@]2(C(=O)NCCCCCCCCC(=O)N[C@H](C(=O)OC)[C@@H](C)OC(C)(C)C)CC[C@]3(C)[C@H](CC[C@@H]4[C@@]5(C)CC[C@H](O)C(C)(C)[C@@H]5CC[C@]43C)[C@@H]12 | 3490 | Non-toxic | –
23 | C=C(C)[C@@H]1CC[C@]2(C(=O)NCCCCCCCCCC(=O)N[C@@H](CCC(N)=O)C(=O)OC)CC[C@]3(C)[C@H](CC[C@@H]4[C@@]5(C)CC[C@H](O)C(C)(C)[C@@H]5CC[C@]43C)[C@@H]12 | 60 | Non-toxic | –
24 | C=C(C)[C@@H]1CC[C@]2(C(=O)NCCCCCCCCC(=O)N[C@@H](CC(N)=O)C(=O)OC)CC[C@]3(C)[C@H](CC[C@@H]4[C@@]5(C)CC[C@H](O)C(C)(C)[C@@H]5CC[C@]43C)[C@@H]12 | 110 | Non-toxic | –
25 | C=C(C)[C@@H]1CC[C@]2(C(=O)NCCCCCCCCC(=O)N[C@@H](C)C(=O)OC)CC[C@]3(C)[C@H](CC[C@@H]4[C@@]5(C)CC[C@H](O)C(C)(C)[C@@H]5CC[C@]43C)[C@@H]12 | 70 | Non-toxic | –
26 | C=C(C)[C@@H]1CC[C@]2(C(=O)NCCCCCCCCC(=O)N[C@@H](CCC(N)=O)C(=O)OC(C)(C)C)CC[C@]3(C)[C@H](CC[C@@H]4[C@@]5(C)CC[C@H](O)C(C)(C)[C@@H]5CC[C@]43C)[C@@H]12 | 140 | Non-toxic | –
27 | C=C(C)[C@@H]1CC[C@]2(C(=O)NCCCCCCCCNC(=O)[C@@H]3CCCN3C(=O)OC(C)(C)C)CC[C@]3(C)[C@H](CC[C@@H]4[C@@]5(C)CC[C@H](O)C(C)(C)[C@@H]5CC[C@]43C)[C@@H]12 | 160 | Non-toxic | –
28 | C=C(C)[C@@H]1CC[C@]2(C(=O)NCCCCCCCCC(=O)N(C)CC#N)CC[C@]3(C)[C@H](CC[C@@H]4[C@@]5(C)CC[C@H](O)C(C)(C)[C@@H]5CC[C@]43C)[C@@H]12 | 810 | Non-toxic | –
29 | C=C(C)[C@@H]1CC[C@]2(C(=O)NCCCCCCCC(=O)N[C@@H](CCC(N)=O)C(=O)OC)CC[C@]3(C)[C@H](CC[C@@H]4[C@@]5(C)CC[C@H](O)C(C)(C)[C@@H]5CC[C@]43C)[C@@H]12 | 140 | Non-toxic | –
30 | C=C(C)[C@@H]1CC[C@]2(C(=O)NCCOCCOCCNC(=O)C(C)C)CC[C@]3(C)[C@H](CC[C@@H]4[C@@]5(C)CC[C@H](O)C(C)(C)[C@@H]5CC[C@]43C)[C@@H]12 | > 4000 | Non-toxic | –
31 | C=C(C)[C@@H]1CC[C@]2(C(=O)NCCCCCCCCCC(=O)N[C@@H](CC(N)=O)C(=O)OC)CC[C@]3(C)[C@H](CC[C@@H]4[C@@]5(C)CC[C@H](O)C(C)(C)[C@@H]5CC[C@]43C)[C@@H]12 | 80 | Non-toxic | –
32 | C=C(C)[C@@H]1CC[C@]2(C(=O)NCCCCCCCCC(=O)NCC#N)CC[C@]3(C)[C@H](CC[C@@H]4[C@@]5(C)CC[C@H](O)C(C)(C)[C@@H]5CC[C@]43C)[C@@H]12 | 440 | Non-toxic | –
33 | Cc1cc(/C=C/C#N)cc(C)c1Nc1ccnc(Nc2ccc(C#N)cc2)n1 [RILPIVIRINE] | – | – | > 100
34 | C=C(C)[C@@H]1CC[C@]2(C(=O)NCCCCCCCCNC(=O)[C@H](CCC(N)=O)NC(=O)OC(C)(C)C)CC[C@]3(C)[C@H](CC[C@@H]4[C@@]5(C)CC[C@H](O)C(C)(C)[C@@H]5CC[C@]43C)[C@@H]12 | 60 | Non-toxic | –
